Changes are numbered by the printed parent chain.
Key:
GK-W99 (W167F/W257F) = molecular target: T1, GK-W99 (W167F/W257F) (Homo sapiens, UniProt P35557, W167F/W257F); experiment: D-glucose binding by tryptophan fluorescence titration; conditions: W-99, no GKA
T1 sequence (P35557 1-465 W167F/W257F): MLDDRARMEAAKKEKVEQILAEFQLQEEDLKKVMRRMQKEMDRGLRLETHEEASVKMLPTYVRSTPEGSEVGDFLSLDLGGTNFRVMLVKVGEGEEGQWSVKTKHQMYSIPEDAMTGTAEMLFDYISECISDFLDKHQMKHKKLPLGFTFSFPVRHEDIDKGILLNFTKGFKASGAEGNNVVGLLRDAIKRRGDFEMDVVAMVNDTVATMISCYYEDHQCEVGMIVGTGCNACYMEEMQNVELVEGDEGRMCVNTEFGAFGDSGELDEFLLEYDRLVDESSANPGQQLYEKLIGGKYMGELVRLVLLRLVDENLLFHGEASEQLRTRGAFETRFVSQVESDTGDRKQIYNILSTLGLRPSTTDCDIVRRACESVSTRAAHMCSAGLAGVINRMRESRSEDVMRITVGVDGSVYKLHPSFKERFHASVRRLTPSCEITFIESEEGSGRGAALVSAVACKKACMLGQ

GK- W257 (W99R/W167F) [1] = molecular target: T2, GK- W257 (W99R/W167F) (Homo sapiens, UniProt P35557, W167F/W99R); experiment: NADP+-coupled spectrophotometric kinetic assay; type: biochemical; conditions: W-257, no GKA
T2 sequence (P35557 1-465 W99R/W167F): T1 sequence (P35557 1-465 W167F/W257F) with W99R, F257W

GK-W167 (W99R/W257F) = molecular target: T3, GK-W167 (W99R/W257F) (Homo sapiens, UniProt P35557, W257F/W99R); experiment: DSC thermal denaturation; conditions: W-167 in buffer, 300 mM D-glucose
T3 sequence (P35557 1-465 W99R/W257F): T1 sequence (P35557 1-465 W167F/W257F) with W99R, F167W
In short: (§1)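 Samples were degassed and scanned by DSC at 0.25 degree/min against a reference holding everything except protein. Tm and calorimetric ΔH were taken by integrating the Cp-vs-temperature thermogram; Cpm is the apparent heat capacity at the maximum.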

GK- W257 (W99R/W167F) [2] = molecular target: T2, GK- W257 (W99R/W167F); experiment: DSC thermal denaturation; conditions: W-257 in buffer, 300 mM D-glucose
In short: as §1

GK-WT = molecular target: T4, GK-WT (Homo sapiens, UniProt P35557); experiment: Urea unfolding/refolding of GK by tryptophan fluorescence; conditions: 20°C, pH 7.3
T4 sequence (P35557 1-465): T1 sequence (P35557 1-465 W167F/W257F) with F167W, F257W
In short: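 GK-WT unfolding was followed by urea titration in 20 mM PO4, 50 mM KCl, 1 mM EDTA, 1 mM DTT, pH 7.3, 20 °C, ± 20% glycerol, ± 300 mM glucose. I320/I360 was read at 295 nm excitation, and ΔGu(H2O) came from a two-state fit. Reversibility was tested after 30 min in 4 or 8 M urea, then dialysis, by restoration of the spectrum and glucose response.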

- Kd (GK-W99 (W167F/W257F); 20% glycerol): 4.06 mM
- Kd (GK-W99 (W167F/W257F); no glycerol): 18.8 mM
- Glucose S0.5 (GK- W257 (W99R/W167F) [1]; 30% glycerol): 4.70 mM
- kcat (GK- W257 (W99R/W167F) [1]; 30% glycerol): 6.37 s⁻¹
- nH (Hill coefficient towards glucose) (GK- W257 (W99R/W167F) [1]; 30% glycerol): 1.43
- Glucose S0.5 (GK- W257 (W99R/W167F) [1]; no glycerol): 9.82 mM
- kcat (GK- W257 (W99R/W167F) [1]; no glycerol): 12.4 s⁻¹
- kcat/S0.5 (GK- W257 (W99R/W167F) [1]; no glycerol): 1270 M⁻¹ s⁻¹
- nH (Hill coefficient towards glucose) (GK- W257 (W99R/W167F) [1]; no glycerol): 1.23
- Cp^m (GK-W167 (W99R/W257F)): 90.4 kJ/mol/°C
- ΔH thermal denaturation (GK-W167 (W99R/W257F)): 97.99 kcal/mol
- Tm (GK-W167 (W99R/W257F); DSC): 53.4 °C
- Cp^m (GK- W257 (W99R/W167F) [2]): 122.6 kJ/mol/°C
- ΔH thermal denaturation (GK- W257 (W99R/W167F) [2]): 158 kcal/mol
- Tm (GK- W257 (W99R/W167F) [2]; DSC): 51.2 °C
- ΔGu(H2O) of urea denaturation (GK-WT; GK-WT in 20% glycerol with 300 mM D-glucose): 2.87 kcal/mol
- ΔGu(H2O) of urea denaturation (GK-WT; GK-WT in buffer with 300mM D-glucose): 2.48 kcal/mol
Structure (SMILES): OC[C@H]1OC(O)[C@H](O)[C@@H](O)[C@@H]1O (stereo partly drawn) [D-glucose]

From article PMC4180501 (Biochimica et biophysica acta, 2012)
